# Pf Dd2 growth: blocks growth of Plasmodium falciparum Dd2 parasites; P. falciparum Dd2 growth, SYBR Green, 72 h; active compounds read low; activity change, % at 10 µM; hit rate 2.3% among 94,000; in the data active means activity change below about -80%
# IDH1 mut inh: blocks human IDH1 R132H reductase activity; diaphorase/resazurin fluorescence, 60 min; inhibition, % at 10 µM; hit rate 0.18% among 70,000; AID 624101; in the data active means inhibition above about 34%
# Target sequence (O75874 whole entry R132H): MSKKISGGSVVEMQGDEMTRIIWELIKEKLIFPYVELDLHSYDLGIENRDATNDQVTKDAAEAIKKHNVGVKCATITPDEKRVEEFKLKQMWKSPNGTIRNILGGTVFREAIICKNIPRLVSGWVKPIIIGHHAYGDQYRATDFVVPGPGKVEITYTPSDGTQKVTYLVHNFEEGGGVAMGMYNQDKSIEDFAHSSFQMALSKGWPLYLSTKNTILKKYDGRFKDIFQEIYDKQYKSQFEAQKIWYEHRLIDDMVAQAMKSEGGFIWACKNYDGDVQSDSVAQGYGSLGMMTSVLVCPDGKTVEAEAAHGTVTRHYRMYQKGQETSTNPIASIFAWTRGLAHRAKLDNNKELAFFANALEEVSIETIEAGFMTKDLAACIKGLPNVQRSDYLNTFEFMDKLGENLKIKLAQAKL
# GASC1 inh: KDM4C (human) demethylase inhibition; Q9H3R0; GST-KDM4C 2-372, H3K9me3 peptide, LANCE TR-FRET; inhibition, % at 12.5 µM; hit rate 0.15% among 96,000; AID 720574;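 active means mean replicate inhibition above about 25%, with at least 55% of replicates also reaching it, limit read from the data, passing the limit was not always enough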
#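 Test system – GST-tagged GASC-1 (JMJD2C) catalytic fragment, aa 2-372 · Medium – HEPES buffer, pH 7.5, plus ascorbate · Reagent – H3K9me3 peptide with Fe(II)/2OG · Compound – one test concentration per compound · Timing – 30 min reaction, 60 min detection, RT · Technique – TR-FRET with Eu antibody and ULight streptavidin, EDTA stop · Read-out basis – inhibition from TR-FRET ratio decrease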
# Tcruzi prolif: inhibitors of T. cruzi proliferation | T. cruzi beta-gal in NIH3T3, GalScreen luminescence, 90 h | inhibition, % at 8.34 µM | hit rate 5.9% among 77,000 | AID 624255;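 active means mean inhibition above about 93%, with at least 55% of replicates each passing it, limit read from the data, passing the limit was not always enough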
# Numbers stand for hits; 0 = inactive; - = no result shown; ! = a repeat was not active. In the library only some 5.8% were active in any assay of this set; here they are far more common.
SMILES,Pf Dd2 growth,IDH1 mut inh,GASC1 inh,Tcruzi prolif
C[C@@H]1CN([C@@H](C)CO)S(=O)(=O)c2ccc(Br)cc2O[C@@H]1CN(C)Cc1cncnc1,0,0,0,0
COc1ccc(NC(=O)N(C)C[C@H]2OCCCC[C@@H](C)Oc3ccc(N(C)C)cc3C(=O)N([C@@H](C)CO)C[C@H]2C)cc1,-83,-,0,0
C(=C\c1ccc(C2[C@@H]3CN(Cc4ccccn4)C[C@H]2N3)cc1)/c1ccccc1 (stereo partly drawn),0,-,0,-
C[C@@H]1CN([C@@H](C)CO)C(=O)c2cc(C#Cc3cccc(F)c3)cnc2O[C@@H]1CN(C)C(=O)C1CCCCC1,-85.8,0,0,0
C[C@H](CO)N1C[C@H](C)[C@@H](CN(C)S(=O)(=O)c2ccc(C(F)(F)F)cc2)OCc2ccccc2-c2c(n(C)c3ccccc23)C1=O,-89.6,-,0,-
C[C@H]1CN([C@@H](C)CO)C(=O)c2c(c3ccccc3n2C)-c2ccccc2CO[C@@H]1CN(C)Cc1cccc2c1OCCCO2,0,-,-,-
COc1ccc(NC(=O)Nc2ccc3c(c2)C(=O)N([C@H](C)CO)C[C@H](C)[C@@H](CN(C)CC2CC2)OCCCC[C@H](C)O3)cc1,-84,-,0,0
C[C@H]1CCCCO[C@@H](CN(C)C(=O)C2CCCCC2)[C@@H](C)CN([C@@H](C)CO)C(=O)c2cc(NC(=O)NC3CCCCC3)ccc2O1,-82,-,0,0
COc1ccc(C#Cc2cnc3c(c2)C(=O)N([C@@H](C)CO)C[C@H](C)[C@@H](CN(C)C(=O)Nc2cccc(OC)c2)O3)cc1,0,-,0,0
COc1cccc(S(=O)(=O)N2C[C@H](O)COC[C@H]3O[C@@H](CC(=O)N4CCCCC4)CC[C@@H]32)c1,0,-,0,0
COc1ccc2c3c(n(C)c2c1)[C@H](CO)N(C(=O)Nc1ccc(F)cc1)CC31CCN(S(=O)(=O)c2cccs2)CC1,-86,-,0,-
COc1ccccc1C#Cc1cnc2c(c1)C(=O)N([C@H](C)CO)C[C@H](C)[C@H](CN(C)C(=O)CN(C)C)O2,0,0,0,0
C[C@@H]1CCCCO[C@@H](CN(C)C(=O)C2CCCCC2)[C@@H](C)CN([C@@H](C)CO)C(=O)c2cc(NC(=O)Nc3ccc(F)cc3)ccc2O1,0,-,0,0
C[C@@H]1CN([C@H](C)CO)C(=O)c2cc(NC(=O)C3CC3)ccc2O[C@H]1CN(C)Cc1ccc(Oc2ccccc2)cc1,0,0,0,0
O=C(NCC[C@H]1CC[C@H](NC(=O)C2CCCCC2)[C@H](CO)O1)c1cc(Cl)cc(Cl)c1,0,0,0,0
COc1cccc(S(=O)(=O)N2CCCCN3[C@H](CO)[C@@H](c4ccc(-c5cncnc5)cc4)[C@H]3C2)c1,0,-,0,0
COc1ccc2c3c(n(C)c2c1)[C@@H](CO)N(C(=O)C1CCC1)CC31CCN(C(=O)CN(C)C)CC1,0,-,0,-
NC(=O)C1(N2CCCCC2)CCN(C(=S)NCc2ccco2)CC1,-,0,-,-
Cc1cccc(-c2ccc([C@H]3[C@H]4CN(Cc5cncnc5)CCCCN4[C@H]3CO)cc2)c1,0,-,0,0
COc1ccc(CN(C)C[C@H]2OCCCC[C@@H](C)Oc3ccc(NS(=O)(=O)c4ccc(OC)cc4)cc3C(=O)N([C@@H](C)CO)C[C@H]2C)cc1,0,0,0,0
C[C@H]1CN([C@@H](C)CO)C(=O)CCCn2cc(nn2)CO[C@@H]1CN(C)C(=O)Nc1ccc(C(C)(C)C)cc1,0,0,-,0
C[C@H](CO)N1C[C@H](C)[C@H](CN(C)Cc2ccc(C(=O)Nc3ccccc3N)cc2)Oc2c(NS(=O)(=O)c3ccc(F)cc3)cccc2C1=O,-85,0,0,-
C[C@H]1CCCCO[C@@H](CN(C)Cc2ccc(C(F)(F)F)cc2)[C@@H](C)CN([C@@H](C)CO)C(=O)c2cc(NC(=O)CCCN(C)C)ccc2O1,-85,0,0,0
C[C@@H]1CN([C@H](C)CO)C(=O)c2cc(NC(=O)Nc3ccc(F)cc3)ccc2O[C@@H](C)CCCCO[C@@H]1CN(C)C(=O)C1CCCCC1,-92,-,0,0
N#Cc1ccc(-c2ccc(C3[C@@H]4CN(C(=O)C5CCCCC5)C[C@H]3N4)cc2)cc1 (stereo partly drawn),-88!,-,0,-
SMILES,Pf Dd2 growth,IDH1 mut inh,GASC1 inh,Tcruzi prolif
C[C@@H]1CN([C@@H](C)CO)C(=O)c2cc(NS(=O)(=O)c3cccs3)ccc2O[C@@H](C)CCCCO[C@@H]1CN(C)C(=O)Nc1ccc(C(F)(F)F)cc1,-82.2,0,0,-
COc1cccc(NC(=O)N[C@H]2C=C[C@@H](CC(=O)NCc3ccncn3)O[C@H]2CO)c1,0,0,0,0
CN(C)C(=O)C[C@@H]1C[C@@H]2c3cc(NC(=O)Nc4ccccc4)ccc3O[C@@H]2[C@@H](CO)O1,0,73.4,31.7,0
CN1CCN(C(=O)C[C@H]2CC[C@@H]3[C@H](COC[C@H](O)CN3CC3CCCC3)O2)CC1,0,-,0,-
C[C@H]1CN([C@@H](C)CO)C(=O)c2cc(C#CCc3ccccc3)cnc2O[C@H]1CN(C)CC1CC1,0,0,0,0
C[C@@H]1CN([C@@H](C)CO)S(=O)(=O)c2ccc(-c3ccccc3)cc2O[C@H]1CN(C)Cc1cccnc1,0,66.2,0,103.2
COc1cccc(CN2CCCCN3[C@H](CO)[C@@H](c4ccc(C#Cc5cccnc5)cc4)[C@H]3C2)c1,-86,-,0,0
COc1ccc(S(=O)(=O)N2CCC3(CC2)CN(Cc2ccncc2)[C@@H](CO)c2[nH]c4cc(OC)ccc4c23)cc1,-87.2,-,0,-
C[C@@H]1CCCCO[C@H](CN(C)C(=O)c2ccccc2)[C@@H](C)CN([C@@H](C)CO)C(=O)c2cc(NC(=O)Nc3cccc4ccccc34)ccc2O1,-82.4,-,0,0
Cc1ccc(S(=O)(=O)N(C)C[C@@H]2Oc3cc(C#Cc4ccncc4)ccc3S(=O)(=O)N([C@H](C)CO)C[C@@H]2C)cc1,0,0,0,0
C[C@H]1CCCCO[C@@H](CN(C)C(=O)C2CCCCC2)[C@@H](C)CN([C@@H](C)CO)C(=O)c2cc(NC(=O)Cc3ccccc3)ccc2O1,-87,0,0,0
O=C(CCCCC(=O)N/N=C/c1cc(O)ccc1O)NO,-,88,-,-
COc1ccc(CN2CC3(C2)CN(C(=O)CN(C)C)[C@@H](CO)c2[nH]c4cc(OC)ccc4c23)cc1,-85.9,-,0,-
COc1ccccc1NC(=O)N[C@H]1CC[C@H](CCNS(=O)(=O)c2ccc(F)cc2)O[C@H]1CO,0,0,0,0
CCC(=O)Nc1ccc2c(c1)C(=O)N(C)C[C@@H](OC)[C@H](C)CN(C(=O)C1CC1)[C@@H](C)CO2,-,0,0,-
CNC[C@H]1Oc2cc(C#Cc3ccncc3)ccc2S(=O)(=O)N([C@H](C)CO)C[C@H]1C,0,-,0,-
O=C(O)CSc1nnc(-c2cccs2)n1-c1cccc(C(F)(F)F)c1,-,0,-,-

# High-throughput results from PubChem.
